Calls of active or inactive are those of the source. No cut-off for these calls is given here.
Assays:
[1] = Inhibition of Penicillium decumbens alpha-L-rhamnosidase assessed as p-nitrophenol release after 30 mins by spectrophotometry
How it was run: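 Penicillium decumbens enzyme assayed at pH 4.5 with the appropriate p-nitrophenyl glycoside. Substrate, diluted enzyme and inhibitor were incubated 30 min at 37 °C, then stopped with 400 mM Na2CO3. Released p-nitrophenol was read at 400 nm.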

[2] = target: T1, Beta-mannosidase (Rattus norvegicus) (UniProt Q4FZV0); assay: Inhibition of rat epididymis beta-mannosidase assessed as p-nitrophenol release at 1000 uM after 30 mins by spectrophotometry
T1 sequence (whole entry): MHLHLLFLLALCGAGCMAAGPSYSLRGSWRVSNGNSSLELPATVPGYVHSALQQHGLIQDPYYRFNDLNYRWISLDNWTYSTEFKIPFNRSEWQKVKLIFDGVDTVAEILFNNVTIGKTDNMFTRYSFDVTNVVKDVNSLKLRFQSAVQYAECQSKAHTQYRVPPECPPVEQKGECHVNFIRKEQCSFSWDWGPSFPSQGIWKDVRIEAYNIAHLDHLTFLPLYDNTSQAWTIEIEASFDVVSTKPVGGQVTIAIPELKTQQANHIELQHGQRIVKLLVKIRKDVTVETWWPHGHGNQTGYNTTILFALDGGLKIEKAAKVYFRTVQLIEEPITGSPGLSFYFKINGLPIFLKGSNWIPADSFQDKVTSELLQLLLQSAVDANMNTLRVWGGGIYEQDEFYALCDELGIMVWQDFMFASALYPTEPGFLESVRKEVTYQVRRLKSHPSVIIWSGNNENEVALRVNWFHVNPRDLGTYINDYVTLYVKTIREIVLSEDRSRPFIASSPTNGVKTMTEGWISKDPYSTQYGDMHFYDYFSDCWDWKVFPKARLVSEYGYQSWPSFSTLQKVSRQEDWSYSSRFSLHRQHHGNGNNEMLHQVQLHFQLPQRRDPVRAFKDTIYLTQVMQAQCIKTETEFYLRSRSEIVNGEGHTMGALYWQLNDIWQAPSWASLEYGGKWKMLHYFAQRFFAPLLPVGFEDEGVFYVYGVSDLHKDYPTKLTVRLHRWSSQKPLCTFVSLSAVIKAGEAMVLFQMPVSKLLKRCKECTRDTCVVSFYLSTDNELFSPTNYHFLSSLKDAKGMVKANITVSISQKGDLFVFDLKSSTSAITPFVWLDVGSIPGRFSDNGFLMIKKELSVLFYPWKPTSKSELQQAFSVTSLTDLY
How it was run: (§1)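 p-Nitrophenyl glycoside substrates: Penicillium decumbens α-L-rhamnosidase at pH 4.5, bovine epididymis α-L-fucosidase at pH 5.5, bovine liver β-galactosidase at pH 6.8. β-Mannosidase came from rat epididymal fluid purified from epididymis, with p-nitrophenyl-β-D-mannoside at pH 5.2. Enzyme, substrate and inhibitor were incubated 30 min at 37 °C. The reaction was stopped with 400 mM Na2CO3, and p-nitrophenol was read at 400 nm.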

[3] = target: T2, Beta-galactosidase (Bos taurus, UniProt Q58D55); assay: Inhibition of bovine liver beta-galactosidase assessed as p-nitrophenol release after 30 mins by spectrophotometry
T2 sequence (Q58D55 whole entry): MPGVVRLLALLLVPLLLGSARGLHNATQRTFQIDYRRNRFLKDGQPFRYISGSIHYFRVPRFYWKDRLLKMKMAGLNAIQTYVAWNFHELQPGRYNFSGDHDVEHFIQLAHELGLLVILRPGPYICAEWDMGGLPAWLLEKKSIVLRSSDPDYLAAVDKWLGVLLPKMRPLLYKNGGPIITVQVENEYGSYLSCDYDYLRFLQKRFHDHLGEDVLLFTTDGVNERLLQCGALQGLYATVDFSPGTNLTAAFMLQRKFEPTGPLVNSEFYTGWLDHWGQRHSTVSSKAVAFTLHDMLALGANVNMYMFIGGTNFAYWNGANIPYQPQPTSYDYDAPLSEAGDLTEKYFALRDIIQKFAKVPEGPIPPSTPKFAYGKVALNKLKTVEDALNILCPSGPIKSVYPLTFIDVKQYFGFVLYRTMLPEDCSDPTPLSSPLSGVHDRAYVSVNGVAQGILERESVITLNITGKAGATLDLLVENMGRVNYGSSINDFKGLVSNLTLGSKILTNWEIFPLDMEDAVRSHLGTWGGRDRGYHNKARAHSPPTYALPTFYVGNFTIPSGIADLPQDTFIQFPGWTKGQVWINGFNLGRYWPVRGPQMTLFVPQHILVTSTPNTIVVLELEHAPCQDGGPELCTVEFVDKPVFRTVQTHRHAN
How it was run: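 Bovine liver enzyme at pH 6.8 with the appropriate p-nitrophenyl glycoside. Incubated with inhibitor 30 min at 37 °C, quenched with 400 mM Na2CO3, and released p-nitrophenol read at 400 nm.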

[4] = target: Oligo-1,6-glucosidase IMA1 (Saccharomyces cerevisiae S288c) (UniProt P53051); assay: Inhibition of yeast alpha-glucosidase assessed as p-nitrophenol release at 1000 uM after 30 mins measured spectrometrically at 400 nm
[5] = target: T3, Tissue alpha-L-fucosidase (Bos taurus) (UniProt Q2KIM0); assay: Inhibition of bovine epididymis alpha-L-fucosidase assessed as p-nitrophenol release at 1000 uM after 30 mins by spectrophotometry; how it was run: as §1
T3 sequence (whole entry): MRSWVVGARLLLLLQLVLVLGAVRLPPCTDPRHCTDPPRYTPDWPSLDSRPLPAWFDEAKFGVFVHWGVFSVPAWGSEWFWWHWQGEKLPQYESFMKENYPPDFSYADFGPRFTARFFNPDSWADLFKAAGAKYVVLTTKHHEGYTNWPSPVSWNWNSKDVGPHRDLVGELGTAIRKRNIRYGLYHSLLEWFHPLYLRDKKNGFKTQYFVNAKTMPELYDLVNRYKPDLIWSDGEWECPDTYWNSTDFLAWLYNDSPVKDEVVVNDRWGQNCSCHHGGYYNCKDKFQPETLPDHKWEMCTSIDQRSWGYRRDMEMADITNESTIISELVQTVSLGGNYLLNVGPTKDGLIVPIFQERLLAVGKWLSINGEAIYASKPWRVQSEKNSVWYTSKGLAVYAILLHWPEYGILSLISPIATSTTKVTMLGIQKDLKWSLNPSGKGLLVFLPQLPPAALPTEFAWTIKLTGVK

[6] = Inhibition of rice alpha-glucosidase assessed as D-glucose release after 10 mins by Glucose B-test; set-up: species or system Oryza sativa
How it was run: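 Rice enzyme with maltose as substrate at the enzyme's optimum pH. Incubation with inhibitor ran 10 min at 37 °C. Released D-glucose determined colorimetrically with a glucose test kit.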

[7] = target: Lysosomal alpha-glucosidase (Rattus norvegicus, UniProt Q6P7A9); assay: Inhibition of rat liver lysosome alpha-glucosidase assessed as p-nitrophenol release after 30 mins measured spectrometrically at 400 nm
[8] = tested on: Oryza sativa; assay: Inhibition of rice alpha-glucosidase assessed as D-glucose release at 1000 uM after 10 mins by Glucose B-test
How it was run: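 Rice α-glucosidase was assayed with maltose as substrate at the enzyme's optimum pH. Incubation with inhibitor was 10 min at 37 °C. Released D-glucose was determined colorimetrically by Glucose B-test.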

[9] = target: Oligo-1,6-glucosidase IMA1 (Saccharomyces cerevisiae S288c) (UniProt P53051); assay: Inhibition of yeast alpha-glucosidase assessed as D-glucose release at 1000 uM after 30 mins by Glucose B-test
[10] = target: Lysosomal alpha-glucosidase (Rattus norvegicus) (UniProt Q6P7A9); assay: Inhibition of rat intestinal maltase assessed as D-glucose release at 1000 uM after 30 mins by Glucose B-test
How it was run: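 Brush border membranes from rat small intestine served as the enzyme source, with maltose substrate at pH 5.8. Incubation with inhibitor was 30 min at 37 °C. Released D-glucose was measured colorimetrically by Glucose B-test.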

[11] = tested on: Penicillium decumbens; assay: Inhibition of Penicillium decumbens alpha-L-rhamnosidase assessed as p-nitrophenol release at 1000 uM by spectrophotometry; how it was run: as §1
[12] = Inhibition of rat intestinal amyloglucosidase
[13] = target: T4, Tissue alpha-L-fucosidase (Bos taurus, UniProt Q2KIM0); assay: Inhibition of bovine epididymis alpha-L-fucosidase assessed as p-nitrophenol release after 30 mins by spectrophotometry
T4 sequence (Q2KIM0 whole entry): T3 sequence (whole entry)
How it was run: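 Enzyme from bovine epididymis, run at pH 5.5 with the appropriate p-nitrophenyl glycoside substrate. Enzyme, substrate and inhibitor incubated together 30 min at 37 °C. Reaction stopped by adding 400 mM Na2CO3; p-nitrophenol measured spectrometrically at 400 nm.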

[14] = target: T5, Beta-galactosidase (Bos taurus) (UniProt Q58D55); assay: Inhibition of bovine liver beta-galactosidase assessed as p-nitrophenol release at 1000 uM after 30 mins by spectrophotometry; how it was run: as §1
T5 sequence (whole entry): T2 sequence (Q58D55 whole entry)

[15] = target: Lysosomal alpha-glucosidase (Rattus norvegicus) (UniProt Q6P7A9); assay: Inhibition of rat liver lysosome alpha-glucosidase assessed as D-glucose release at 1000 uM after 30 mins by Glucose B-test
[16] = target: Lactase/phlorizin hydrolase (Rattus norvegicus, UniProt Q02401); assay: Inhibition of rat intestinal lactase assessed as p-nitrophenol release after 30 mins by spectrophotometry
Lactase/phlorizin hydrolase, sequence (Q02401 868-1928 limits assumed): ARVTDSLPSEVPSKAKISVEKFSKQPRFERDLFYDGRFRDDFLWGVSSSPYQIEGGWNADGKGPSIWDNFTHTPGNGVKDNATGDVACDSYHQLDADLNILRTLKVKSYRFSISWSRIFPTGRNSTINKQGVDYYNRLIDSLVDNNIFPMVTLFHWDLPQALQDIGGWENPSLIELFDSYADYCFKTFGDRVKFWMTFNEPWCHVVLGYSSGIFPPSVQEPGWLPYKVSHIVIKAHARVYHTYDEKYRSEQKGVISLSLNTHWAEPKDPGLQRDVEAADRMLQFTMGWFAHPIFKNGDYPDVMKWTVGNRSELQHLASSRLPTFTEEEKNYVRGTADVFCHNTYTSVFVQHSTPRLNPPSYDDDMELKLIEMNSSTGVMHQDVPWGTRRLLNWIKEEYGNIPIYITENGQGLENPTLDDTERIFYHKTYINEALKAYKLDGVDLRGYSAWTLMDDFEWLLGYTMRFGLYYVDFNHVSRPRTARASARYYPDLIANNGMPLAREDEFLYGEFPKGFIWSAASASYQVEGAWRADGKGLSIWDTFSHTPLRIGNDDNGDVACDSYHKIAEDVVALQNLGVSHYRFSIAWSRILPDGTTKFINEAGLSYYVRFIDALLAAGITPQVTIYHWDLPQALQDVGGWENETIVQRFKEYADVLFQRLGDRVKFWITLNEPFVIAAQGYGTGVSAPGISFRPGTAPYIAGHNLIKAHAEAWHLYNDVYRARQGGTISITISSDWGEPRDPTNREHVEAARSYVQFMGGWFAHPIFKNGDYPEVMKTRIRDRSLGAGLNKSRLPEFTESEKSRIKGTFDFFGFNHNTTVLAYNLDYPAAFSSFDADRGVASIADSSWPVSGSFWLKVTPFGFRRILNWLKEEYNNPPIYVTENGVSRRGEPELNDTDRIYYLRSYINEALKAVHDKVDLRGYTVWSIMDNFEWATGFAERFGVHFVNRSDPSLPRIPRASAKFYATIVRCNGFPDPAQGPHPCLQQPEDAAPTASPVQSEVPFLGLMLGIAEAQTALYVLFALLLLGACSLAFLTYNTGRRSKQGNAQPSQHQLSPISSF

Oligo-1,6-glucosidase IMA1 (Saccharomyces cerevisiae S288c), sequence (P53051 whole entry): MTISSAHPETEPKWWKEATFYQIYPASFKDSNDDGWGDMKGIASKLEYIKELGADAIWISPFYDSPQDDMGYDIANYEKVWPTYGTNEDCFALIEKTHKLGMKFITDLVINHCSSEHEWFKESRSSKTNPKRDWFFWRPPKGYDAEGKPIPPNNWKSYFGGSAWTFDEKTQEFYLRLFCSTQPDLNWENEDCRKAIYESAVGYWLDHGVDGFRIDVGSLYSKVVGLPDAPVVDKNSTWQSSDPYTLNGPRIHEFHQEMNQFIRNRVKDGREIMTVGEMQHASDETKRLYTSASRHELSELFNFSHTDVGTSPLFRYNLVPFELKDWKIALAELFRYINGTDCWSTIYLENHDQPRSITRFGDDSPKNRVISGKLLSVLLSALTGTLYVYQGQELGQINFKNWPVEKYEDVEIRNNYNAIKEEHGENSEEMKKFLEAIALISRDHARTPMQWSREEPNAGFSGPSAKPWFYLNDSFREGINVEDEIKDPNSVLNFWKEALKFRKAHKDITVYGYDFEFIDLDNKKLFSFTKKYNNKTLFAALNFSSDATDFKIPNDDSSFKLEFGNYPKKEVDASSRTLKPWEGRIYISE
Lysosomal alpha-glucosidase (Rattus norvegicus), sequence (Q6P7A9 whole entry): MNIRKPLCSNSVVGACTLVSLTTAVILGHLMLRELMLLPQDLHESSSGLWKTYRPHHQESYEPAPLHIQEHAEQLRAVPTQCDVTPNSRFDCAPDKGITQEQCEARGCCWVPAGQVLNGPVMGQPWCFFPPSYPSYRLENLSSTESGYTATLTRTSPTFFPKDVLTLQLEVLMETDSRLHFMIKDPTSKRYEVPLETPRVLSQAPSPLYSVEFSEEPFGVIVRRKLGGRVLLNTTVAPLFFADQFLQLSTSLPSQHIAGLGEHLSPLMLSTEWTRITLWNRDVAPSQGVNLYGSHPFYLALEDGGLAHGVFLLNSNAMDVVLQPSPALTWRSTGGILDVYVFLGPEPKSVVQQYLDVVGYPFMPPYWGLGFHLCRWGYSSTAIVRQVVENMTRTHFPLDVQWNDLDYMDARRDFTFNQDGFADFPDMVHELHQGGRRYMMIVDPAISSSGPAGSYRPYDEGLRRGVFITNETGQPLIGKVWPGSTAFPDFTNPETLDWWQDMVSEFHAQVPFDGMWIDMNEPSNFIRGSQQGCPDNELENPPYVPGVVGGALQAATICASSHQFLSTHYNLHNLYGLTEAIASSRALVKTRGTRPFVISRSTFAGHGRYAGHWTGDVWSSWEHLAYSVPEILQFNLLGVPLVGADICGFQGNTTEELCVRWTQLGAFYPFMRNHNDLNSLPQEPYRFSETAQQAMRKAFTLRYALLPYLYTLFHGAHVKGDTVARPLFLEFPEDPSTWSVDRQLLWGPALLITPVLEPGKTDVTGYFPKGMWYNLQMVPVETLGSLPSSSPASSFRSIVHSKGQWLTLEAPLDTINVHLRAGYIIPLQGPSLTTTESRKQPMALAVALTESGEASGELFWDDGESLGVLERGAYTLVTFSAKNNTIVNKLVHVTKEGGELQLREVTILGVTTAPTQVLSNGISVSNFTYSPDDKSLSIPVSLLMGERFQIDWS
Lysosomal alpha-glucosidase, sequence (Q6P7A9 whole entry): as above

Compound	IC50 [1]	inhibition [2]	IC50 [3]	inhibition [4]	inhibition [5]	IC50 [6]	IC50 [7]	Activity [8]	Activity [9]	Activity [10]	Activity [11]	IC50 [12]	IC50 [13]	Activity [14]	Activity [5]	Activity [15]	IC50 [16]
C[C@H]1N[C@H](CO)[C@@H](O)[C@H](O)[C@H]1O	94 µM	< 50%	260 µM	< 50%	< 50%	8 µM	19 µM	–	–	–	–	–	–	–	–	–	–
C[C@@H]1C[C@H](O)[C@@H]2[C@@H](O)[C@H](O)[C@@H](CO)N21 (relative stereo) [HYACINTHACINE B4]	–	–	–	–	–	–	–	inactive	inactive	inactive	inactive	89 µM	23 µM	inactive	inactive	inactive	–
C[C@@H]1C[C@@H](O)[C@@H]2[C@H](O)[C@H](O)[C@@H](CO)N21 [HYACINTHACINE B3]	–	–	–	–	–	–	–	inactive	inactive	inactive	inactive	51 µM	–	inactive	inactive	inactive	18 µM

Source: ChEMBL document CHEMBL1137816, “New polyhydroxylated pyrrolidine, piperidine, and pyrrolizidine alkaloids from Scilla sibirica” (J Nat Prod, 2002)
